Experimental findings from ChEMBL document CHEMBL4350956, “Paired Utility of Aza-Amino Acyl Proline and Indolizidinone Amino Acid Residues for Peptide Mimicry: Conception of Prostaglandin F2α Receptor Allosteric Modulators That Delay Preterm Birth” (J Med Chem, 2019) are described below.

The target of assay [1] is Prostaglandin F2-alpha receptor (Mus musculus) (UniProt P43117). Briefly: Allosteric modulator activity at prostaglandin F2alpha receptor in CD-1 mouse myometrial strips assessed as inhibition of PGF2alpha- induced contraction at 1 uM pre-incubated for 20 mins followed by PGF2alpha challenge. In outline: (§1)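 Myometrial strips; baseline taken as mean tension of spontaneous contractions at start. Pretreated 20 min with modulator, then PGF2α challenge. Tension rise computed as […], X = PGF2α-induced change in mean tension (g), Y = initial reference response (g). % inhibition = (A-B)/A, A without and B with pretreatment. 5 experiments per group; means ± SEM.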

Assay [2] has the same target. The assay is described as follows: Allosteric modulator activity at prostaglandin F2alpha receptor in CD-1 mouse myometrial strips assessed as inhibition of PGF2alpha- induced contraction at 10 uM pre-incubated for 20 mins followed by PGF2alpha challenge. In outline:
as §1

For assay [3], the species on record is Mus musculus. The assay is described as follows: Inhibition of spontaneous myometrial contraction in CD-1 mouse assessed as decrease in mean tension at 10 uM. It counts as functional, tissue-based. The conditions noted are these: Myometrium.
The subject of assay [4] is Mus musculus. The assay is described as follows: Suppression of LPS-induced premature delivery in Timed-pregnant CD-1 mouse assessed as inhibition of LPS-induced myometrial contraction by measuring percentage of animals delivering at 20 mg administered subcutaneously followed by 0.1 mg, ip bolus injection on day 16 prior to LPS challenge and measured on day 17. It counts as functional. Also noted: scale not given: the % may be the effect or the level left. In outline: (§2)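 Pregnant mice given LPS (E. coli endotoxin) intraperitoneally on gestational day 16. Test agent 20 mg/kg/day, started on day 16, before LPS; controls received saline. Delivery scored as percentage of animals delivered at 12, 15–24, 24–48 and 72 h after LPS. Average delivery time after LPS also recorded. 5–6 animals per treated group; n=10 for saline controls.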

The subject of assay [5] is Mus musculus. Briefly: Suppression of LPS-induced premature delivery in Timed-pregnant CD-1 mouse assessed as inhibition of LPS-induced myometrial contraction at 20 mg administered subcutaneously followed by 0.1 mg, ip bolus injection on day 16 prior to LPS challenge and measured up to day 19. It counts as functional, organism-based. The method, boiled down: as §2
Assay [6] concerns Mus musculus. Briefly: Suppression of LPS-induced premature delivery in Timed-pregnant CD-1 mouse assessed as inhibition of LPS-induced myometrial contraction by measuring time of delay in labor at 20 mg administered subcutaneously followed by 0.1 mg, ip bolus injection on day 16 prior to LPS challenge (reference value: 12 hrs). It counts as functional. In outline:
as §2

Assay [7] concerns Mus musculus. Briefly: Suppression of PGF2alpha-induced premature delivery in Timed-pregnant CD-1 mouse assessed as inhibition of PGFalpha-induced myometrial contraction by measuring time of delay in labor at 10 mg administered subcutaneously followed by 0.1 mg, ip bolus injection on day 16 prior to PGF2alpha challenge (reference value: 2 hrs). It counts as functional.

Activity calls are given as the source filed them. The rule behind the calls is not given here. Bounds are passed on as bounds.

Sequence of Prostaglandin F2-alpha receptor (Mus musculus) (P43117 whole entry): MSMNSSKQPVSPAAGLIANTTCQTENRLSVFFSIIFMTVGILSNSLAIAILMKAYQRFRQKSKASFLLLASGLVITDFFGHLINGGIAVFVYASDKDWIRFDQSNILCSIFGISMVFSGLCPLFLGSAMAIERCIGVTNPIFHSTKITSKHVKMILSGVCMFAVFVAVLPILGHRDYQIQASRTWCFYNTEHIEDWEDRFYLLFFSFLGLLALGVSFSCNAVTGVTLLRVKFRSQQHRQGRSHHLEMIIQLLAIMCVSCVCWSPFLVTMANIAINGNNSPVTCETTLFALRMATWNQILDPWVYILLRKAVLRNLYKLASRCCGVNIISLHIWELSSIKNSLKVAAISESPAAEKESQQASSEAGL

In the case of `O=C(O)C[C@H](Cc1ccccc1)NC(=O)[C@H](Cc1cccnc1)NC(=O)[C@@H]1CCC2=C(c3ccc(OC(F)(F)F)cc3)C[C@H](NC(=O)Cc3ccccc3)C(=O)N21`, the inhibition entry in assay [1] and in assay [2] was “inactive” throughout. For the same compound, the inhibition result in assay [3] is “Active”.

Turning to `O=C(O)C[C@H](Cc1ccccc1)NC(=O)[C@H](Cc1cccnc1)NC(=O)[C@@H]1CCCN1C(=O)N(Cc1ccccc1)NC(=O)Cc1ccccc1`, the Activity in assay [4] is under 20%. Besides, the inhibition result in assay [5] and in assay [2] was “Active” in each case. In addition, the Time in assay [6] stood at 24 h.

Take `O=C(O)C[C@H](Cc1ccccc1)NC(=O)[C@H](Cc1cccnc1)NC(=O)[C@@H]1CC[C@@H]2CC[C@H](NC(=O)Cc3ccccc3)C(=O)N21`: the Time in assay [7] is at most 42 h.
